Paper PMC8463927 (Journal of Advanced Research, 2021)

Legend:
PDK1 = molecular target: T1, PDK1 (Homo sapiens, UniProt O15530); assay: PDK1 kinase assay; type: biochemical; conditions: compared with GSK2334470
T1 sequence (O15530 1-556): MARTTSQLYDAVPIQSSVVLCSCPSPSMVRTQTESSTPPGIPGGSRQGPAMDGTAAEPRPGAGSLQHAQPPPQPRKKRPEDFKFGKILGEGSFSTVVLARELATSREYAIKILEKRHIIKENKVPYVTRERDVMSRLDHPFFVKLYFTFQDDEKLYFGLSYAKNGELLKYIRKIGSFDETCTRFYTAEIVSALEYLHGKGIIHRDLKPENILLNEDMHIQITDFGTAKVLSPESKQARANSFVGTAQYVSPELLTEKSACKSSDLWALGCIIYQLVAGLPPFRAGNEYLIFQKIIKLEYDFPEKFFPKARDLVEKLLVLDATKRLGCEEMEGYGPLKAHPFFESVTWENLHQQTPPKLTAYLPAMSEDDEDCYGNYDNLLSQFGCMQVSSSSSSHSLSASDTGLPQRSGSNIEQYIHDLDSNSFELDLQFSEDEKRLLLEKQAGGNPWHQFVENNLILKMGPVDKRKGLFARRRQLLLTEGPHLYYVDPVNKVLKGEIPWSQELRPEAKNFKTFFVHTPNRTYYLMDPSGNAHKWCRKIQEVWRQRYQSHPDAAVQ

PDE4 = assay: Enzymatic activity of cAMP-specific PDE4 in RAW264.7 cells; type: cell-based, murine; conditions: RAW264.7 and LPS-stimulated RAW264.7 cells
[1] = test system: LPS-stimulated human PBMCs; assay: LPS-induced TNF-α production in human PBMCs; type: cell-based; conditions: PBMC, read-out: IC50 on LPS-induced production of TNF-α
Procedure, shortened: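 Purchased human PBMCs (1 × 10⁶/well) in RPMI-1640 with 10% FBS and 2 mM L-glutamine were stimulated with LPS in the presence of test compound. TNF-α production was measured.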

RAW264.7 cells [2] = assay: Cytotoxicity on RAW264.7 cells; type: cell-based, murine; conditions: 24 h, CCK8
RAW264.7 cells [3] = assay: cAMP and CREB phosphorylation in RAW264.7 cells; type: cell-based, murine; conditions: for effect on arctigenin-induced phosphorylation of CREB: 10 μM with arctigenin 100 μM
Procedure, shortened: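 RAW264.7 cells were exposed to test compound for 15 min under LPS (1 μg/mL) induction, or at 100 μM alongside H89 (10 μM) and/or forskolin (10 μM). Lysates were BCA-normalised and run on 10% SDS-PAGE and nitrocellulose, probed overnight at 4 °C, and detected by chemiluminescence. Intracellular cAMP was measured in 0.1 M HCl lysates by direct ELISA. Mean ± SEM, n = 3.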

[4] = test system: LPS-induced RAW264.7 cells; assay: Inflammatory mediators in LPS-induced RAW264.7 cells; type: cell-based, murine
Procedure, shortened: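 RAW264.7 cells in DMEM with 10% FBS at 37 °C and 5% CO₂ were given test compound (100, 30, 10 μM) with LPS (1 μg/mL). Cells were lysed after 3 h for SYBR Green RT-PCR (ΔΔCt). Supernatants were kept for TNF-α and IL-6 ELISA and NO measurement.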

[5] = test system: IMQ-induced murine psoriasis; assay: IMQ-induced murine psoriatic skin lesions; type: in vivo, BALB/c mice
Procedure, shortened: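 Female BALB/c mice (6–8 weeks, 20–22 g), dorsal skin shaved, got 62.5 mg daily of […] IMQ cream topically for 7 days; groups (n = 7) were normal, IMQ only, and IMQ plus 5% test compound cream. PASI scored blind by 3 investigators. Read-outs: skin cAMP-specific PDE activity normalised to total protein, Ki-67 immunohistochemistry, serum Luminex 17-plex, skin RT-PCR (ΔΔCt), and skin-cell flow cytometry after collagenase IV digestion. Mean ± SEM.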

[6] = cited from earlier work
[7] = Arctigenin concentration in inflamed skin tissues; type: in vivo, mice; conditions: topical application
PDE4D catalytic domain = PDE4D catalytic domain (Homo sapiens, UniProt Q08499); assay: PDEs enzyme assay; type: biochemical
Sequence of PDE4D catalytic domain (Q08499 386-715 limits assumed): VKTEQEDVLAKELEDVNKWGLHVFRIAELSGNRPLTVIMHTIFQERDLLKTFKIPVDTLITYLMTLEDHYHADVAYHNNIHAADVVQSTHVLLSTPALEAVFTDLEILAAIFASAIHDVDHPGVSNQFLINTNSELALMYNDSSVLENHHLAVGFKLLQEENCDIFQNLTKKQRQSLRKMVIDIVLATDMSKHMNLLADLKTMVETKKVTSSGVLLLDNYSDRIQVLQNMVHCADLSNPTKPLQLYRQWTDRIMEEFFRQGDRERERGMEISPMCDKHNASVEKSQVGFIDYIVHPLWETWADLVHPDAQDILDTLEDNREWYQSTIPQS
Procedure, shortened: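 Purified PDE4D catalytic domain. Activity was read as hydrolysis of [³H]-cAMP to [³H]-AMP by scintillation proximity assay.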

In the case of COc1cc(C[C@H]2C(=O)OC[C@@H]2Cc2ccc(OC)c(OC)c2)ccc1O [Arctigenin], the “inhibition on PDK1” value (PDK1) is reported as “negligible”, the “enzymatic activity of PDE4 in cells” value (PDE4) is reported as “inhibit the enzymatic activity of PDE4 in the concentration-dependent manner” and the IC50 [1] is reported as 35.2 ± 6.01 µM. The cytotoxicity (RAW264.7 cells [2]) was “not associated with the cytotoxicity”, the “phosphorylation of CREB” value (RAW264.7 cells [3]; 15 min, western blot) was “led to the phosphorylation of CREB” and the “intracellular cAMP” value (RAW264.7 cells [3]; 30 min, concentration-dependent) was “significant elevation of intracellular cAMP”. The “production of TNF-α and IL-6” value ([4]; 100, 30, and 10 μM, LPS 24 h, ELISA, dose-dependent) was “reduce the production of TNF-α and IL-6”, the “mRNA expression level of TNF-α and IL-6” value ([4]; LPS 3 h, RT-PCR) was “decreased the mRNA expression level” and the “iNOS and COX-2 mRNA” value ([4]; concentration-dependent) was “downregulated”. For the same compound, the “serum IL-10” value ([5]; Luminex assay) was “promote the secretion of IL-10”, the serum inflammatory cytokines ([5]; Luminex assay) was “reduce the production of inflammatory cytokines” and the “CCR6 and CXCR3 on CD45+ leukocytes” value ([5]; flow cytometry) was “suppressed the protein expression of CCR6 and CXCR3”. For the same compound, the “skin myeloid cells, macrophages, neutrophils, DCs” value ([5]; flow cytometry) was “decreased when treated with arctigenin”, the “skin-infiltrated leukocytes, APCs, T cells, γδT cells” value ([5]; flow cytometry) was “reduced upon arctigenin treatment” and the “expression of chemokines in inflamed skins” value ([5]; gene expression) was “suppress the expression of chemokines”. The “expression of inflammatory cytokines in inflamed tissues” value ([5]; mRNA level) was “extensively attenuated”, the “Ki-67 positive staining in the epidermis” value ([5]; topical 5% arctigenin cream) was “reduced” and the “activity of cAMP-specific PDEs in skins” value ([5]; topical 5% arctigenin cream) was “obviously reversed”. For the same compound, the “cumulative PASI scores” value ([5]; topical 5% arctigenin cream) was “decreased the cumulative PASI scores”, the “skin level of cAMP” value ([5]; topical 5% arctigenin cream) was “upregulate the skin level of cAMP” and the “splenomegaly (spleen index)” value ([5]; topical 5% arctigenin cream) was “ameliorate the concomitant splenomegaly”. The epidermal thickening ([5]; topical 5% arctigenin cream, H&E) was “dramatically improved the epidermal thickening”, the body weight loss ([5]; topical 5% arctigenin cream, daily) was “significantly reversed the body weight loss” and the “therapeutic effect, topical vs oral” value ([5]; topical 5% cream vs oral 100 mg/kg) was “better therapeutic effect”. For the same compound, the “phosphorylation of CREB in skins” value ([5]; western blot) was “promote the phosphorylation of CREB”, the plasma concentration ([6]; oral administration, several animal species, ref [4], [35]) was “undetectable” and the “tissue accumulation in brain” value ([6]; ref [34]) was “lower than that in intestine, liver, kidney, lung, and heart”. The “concentration in the inflamed skin tissues” value [7] was 29.67 ± 15.42 μg/g skin samples and the IC50 (PDE4D catalytic domain) was 3.76 ± 0.28 µM.

For O=S(=O)(NCCNC/C=C/c1ccc(Br)cc1)c1cccc2cnccc12 [H89, reference compound], the “effect on arctigenin-induced phosphorylation of CREB” value (RAW264.7 cells [3]; 15 min) was “obviously blocked the effects of arctigenin on phosphorylation of CREB”.

In the case of C=C[C@@]1(C)CC(=O)[C@]2(O)[C@@]3(C)[C@@H](O)CCC(C)(C)[C@@H]3[C@H](O)[C@H](OC(C)=O)[C@@]2(C)O1 [forskolin, reference compound], the “effect on arctigenin-induced phosphorylation of CREB” value (RAW264.7 cells [3]; 15 min) is reported as “further enhance the effects of arctigenin on promoting the phosphorylation of CREB”.
